Measurements as given in ChEMBL document CHEMBL4382241, “Synthesis and evaluation of third generation vitamin D3 analogues as inhibitors of Hedgehog signaling” (Eur J Med Chem, 2019).
Converted amounts (≈) assume the structure as drawn. The source made the active and inactive calls. The calls are words filed in the database; no cut-off is given here.

How the values were obtained:
[1] = Half life in human liver microsomes at 1 uM by LC-MS/MS analysis
[2] = Kinetic solubility of the compound in pH 4 phosphate buffered saline; assay type: physicochemical; settings: read-out: Kinetic_solubility
How it was run: (§1)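 Kinetic solubility was run in PBS at pH 4.0 and at pH 7.4 under a standard contract protocol. Compound concentration was measured by LC-MS/MS.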

[3] = Kinetic solubility of the compound in pH 7.4 phosphate buffered saline; assay type: physicochemical; settings: read-out: Kinetic_solubility; how it was run: as §1
Medulloblastoma cell = experiment: Antiproliferative activity against medulloblastoma cells derived from conditional patched knockout mouse after 48 hrs by [3H]-thymidine incorporation assay; assay type: functional
How it was run: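 Primary tumour cells from Math1-Cre;Ptc fl/fl medulloblastoma were isolated and cultured in vitro, then incubated with analogue for 48 h in a proliferation assay. GI50 is mean ± SEM of at least two separate experiments performed in triplicate.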

[4] = Clearance in human liver microsomes assessed per mg protein at 1 uM by LC-MS/MS analysis
Mus musculus [5] = species on record: Mus musculus; experiment: Inhibition of Hedgehog signaling pathway in mouse C3H10T1/2 cells assessed as residual oxysterol-induced Gli1 mRNA expression at 5 uM after 24 hrs by q-PCR analysis relative to oxysterol alone
[6] = target: T1, Vitamin D3 receptor (Mus musculus) (UniProt P48281); experiment: Activation of VDR in mouse ASZ001 cells assessed as change in Cyp24A1 mRNA expression at 5 uM after 48 hrs by q-PCR analysis relative to control; assay type: cell-based
T1 sequence (whole entry): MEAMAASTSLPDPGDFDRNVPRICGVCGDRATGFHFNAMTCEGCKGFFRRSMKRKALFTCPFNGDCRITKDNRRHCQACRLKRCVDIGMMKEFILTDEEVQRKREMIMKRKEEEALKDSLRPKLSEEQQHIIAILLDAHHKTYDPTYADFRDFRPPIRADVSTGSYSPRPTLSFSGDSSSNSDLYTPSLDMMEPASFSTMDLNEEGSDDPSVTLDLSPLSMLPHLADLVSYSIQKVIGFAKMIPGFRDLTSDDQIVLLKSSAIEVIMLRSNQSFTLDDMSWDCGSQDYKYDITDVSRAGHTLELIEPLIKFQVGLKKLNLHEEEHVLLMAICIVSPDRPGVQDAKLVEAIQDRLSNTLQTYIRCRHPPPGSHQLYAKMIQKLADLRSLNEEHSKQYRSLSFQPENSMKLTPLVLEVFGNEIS

Vitamin D3 receptor = target: T2, Vitamin D3 receptor (Mus musculus, UniProt P48281); experiment: Activation of VDR in mouse ASZ001 cells assessed as change in Cyp24A1 mRNA expression after 48 hrs by q-PCR analysis; assay type: cell-based
T2 sequence (P48281 whole entry): T1 sequence (whole entry)
How it was run: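 In ASZ001 cells, full dose-response Cyp24A1 mRNA measurement by qPCR was done relative to DMSO control (1.0). EC50 values are mean ± SEM of at least two separate experiments performed in triplicate.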

[7] = Inhibition of Hedgehog signaling pathway in mouse ASZ001 cells assessed as reduction in […] Gli1 mRNA expression after 48 hrs by q-PCR analysis; assay type: cell-based; settings: ASZ001, 48 h
[8] = Inhibition of Hedgehog signaling pathway in mouse C3H10T1/2 cells assessed as reduction in oxysterol-induced Gli1 mRNA expression after 24 hrs by q-PCR analysis; assay type: cell-based; settings: C3H 10T1/2, 24 h
[9] = target: T1, Vitamin D3 receptor (Mus musculus); experiment: Activation of VDR in mouse C3H10T1/2 cells assessed as change in Cyp24A1 mRNA expression at 5 uM after 24 hrs by q-PCR analysis relative to control; assay type: cell-based
Mus musculus [10] = species on record: Mus musculus; experiment: Inhibition of Hedgehog signaling pathway in Sufu-deficient mouse C3H10T1/2 cells assessed as reduction in oxysterol-induced Gli1 mRNA expression at 1 uM after 24 hrs by q-PCR analysis
Mus musculus [11] = species on record: Mus musculus; experiment: Inhibition of Hedgehog signaling pathway in Sufu-deficient mouse C3H10T1/2 cells assessed as reduction in oxysterol-induced Gli1 mRNA expression at 5 uM after 24 hrs by q-PCR analysis
[12] = Inhibition of Hedgehog signaling pathway in VDR-deficient mouse C3H10T1/2 cells assessed as reduction in oxysterol-induced Gli1 mRNA expression after 24 hrs by q-PCR analysis; settings: C3H 10T1/2, 24 h
Mus musculus [13] = species on record: Mus musculus; experiment: Inhibition of Hedgehog signaling pathway in VDR-deficient mouse C3H10T1/2 cells assessed as reduction in oxysterol-induced Gli1 mRNA expression at 5 uM after 24 hrs by q-PCR analysis
[14] = Inhibition of Hedgehog signaling pathway in Sufu-deficient mouse C3H10T1/2 cells assessed as reduction in oxysterol-induced Gli1 mRNA expression after 24 hrs by q-PCR analysis; settings: C3H 10T1/2, 24 h
Mus musculus [15] = species on record: Mus musculus; experiment: Inhibition of Hedgehog signaling pathway in VDR-deficient mouse C3H10T1/2 cells assessed as change in CYP24A1 mRNA expression at 5 uM after 24 hrs by q-PCR analysis; design: scale not given: the % may be the effect or the level left
Mus musculus [16] = species on record: Mus musculus; experiment: Inhibition of Hedgehog signaling pathway in Sufu-deficient mouse C3H10T1/2 cells assessed as change in CYP24A1 mRNA expression at 5 uM after 24 hrs by q-PCR analysis; design: scale not given: the % may be the effect or the level left
[17] = target: T1, Vitamin D3 receptor (Mus musculus); experiment: Activation of VDR in mouse ASZ001 cells assessed as change in Cyp24A1 mRNA expression at 2.5 uM after 48 hrs by q-PCR analysis relative to control; assay type: cell-based
Mus musculus [18] = species on record: Mus musculus; experiment: Inhibition of Hedgehog signaling pathway in VDR-deficient mouse C3H10T1/2 cells assessed as change in CYP24A1 mRNA expression at 1 uM after 24 hrs by q-PCR analysis; design: scale not given: the % may be the effect or the level left
[19] = target: T1, Vitamin D3 receptor (Mus musculus); experiment: Activation of VDR in mouse ASZ001 cells assessed as change in Cyp24A1 mRNA expression at 1 uM after 48 hrs by q-PCR analysis relative to control; assay type: cell-based

Structure (SMILES)	half-life at 1 µM ([1]; liver microsomes)	solubility kinetic [2]	solubility kinetic [3]	GI50 (Medulloblastoma cell)	CLH [4]	% Gli1 activity (Mus musculus [5])	Activity [6]	EC50 (Vitamin D3 receptor)	IC50 [7]	IC50 [8]	Activity [9]	also measured
CC(C)CCC[C@@H](C)[C@H]1CC[C@H]2[C@H](Nc3ccc(O)cc3)CCC[C@]12C	> 231 min	0.00075 µg/mL (≈ 0.0021 µM)	0.00026 µg/mL (≈ 0.000727 µM)	2.1 µM	< 3							
COC(C)(C)CCC[C@@H](C)[C@H]1CC[C@H]2[C@H](CNc3cccc(O)c3)CCC[C@]12C	43 min	0.06 µg/mL (≈ 0.149 µM)	0.12 µg/mL (≈ 0.299 µM)		16	3.7%	2400%	0.6 µM	0.7 µM	1.1 µM	27%	
COC(C)(C)CCC[C@@H](C)[C@H]1CC[C@H]2[C@@H](OC(=O)c3cccc(O)c3)CCC[C@]12C		0.0027 µg/mL (≈ 0.00648 µM)	0.0023 µg/mL (≈ 0.00552 µM)		15	0.7%	14%	> 10 µM	1 µM	1.6 µM	14%	half-life at 1 µM ([1]; microsomes): 49 min
COC(C)(C)CCC[C@@H](C)[C@H]1CC[C@H]2[C@@H](Nc3cccc(O)c3)CCC[C@]12C	> 231 min	0.017 µg/mL (≈ 0.0439 µM)	0.014 µg/mL (≈ 0.0361 µM)		< 3	3.3%	11000%	0.7 µM	0.6 µM	2.3 µM	89%	
CC(C)CCC[C@@H](C)[C@H]1CC[C@H]2[C@@H](Nc3ccc4c(c3)OCO4)CCC[C@]12C						110%					6.1%	
CS(=O)(=O)c1ccc(C(=O)Nc2ccc(Cl)c(-c3ccccn3)c2)c(Cl)c1 [VISMODEGIB]						0.9%			0.04 µM	0.082 µM		inhibition (Mus musculus [10]): inactive; Hedgehog inhibition activity call (active/not active) (Mus musculus [11]): Active
C[C@H](CCCC(C)(C)O)[C@H]1CC[C@H]2[C@@H](Nc3ccc(O)cc3)CCC[C@]12C		2.4 µg/mL (≈ 6.42 µM)	0.0042 µg/mL (≈ 0.0112 µM)	2.2 µM		11%	> 30000%	0.6 µM	0.2 µM	0.89 to 0.9 µM	15000%	IC50 [12]: 4.9 µM; inhibition (Mus musculus [13]): inactive; IC50 [14]: 2.9 µM; Hedgehog inhibition activity call (active/not active) (Mus musculus [11]): inactive; Activity (Mus musculus [15]): 140%; Activity (Mus musculus [16]): 51%
CC(C)CCC[C@@H](C)[C@H]1CC[C@H]2[C@@H](Nc3ccc(O)cc3)CCC[C@]12C	57 min	0.00062 µg/mL (≈ 0.00173 µM)	0.0026 µg/mL (≈ 0.00727 µM)		12					0.4 µM	45%	IC50 [12]: 3.9 µM; inhibition (Mus musculus [13]): inactive; IC50 [14]: 3.1 µM; Hedgehog inhibition activity call (active/not active) (Mus musculus [11]): inactive; Activity (Mus musculus [15]): 8.1%; Activity (Mus musculus [16]): 1.2%
C=C1CC[C@H](O)C/C1=C/C=C1\CCC[C@]2(C)[C@@H]([C@H](C)CCCC(C)C)CC[C@@H]12 [CHOLECALCIFEROL]				5.8 µM				0.9 µM				IC50 [12]: 4.5 µM; inhibition (Mus musculus [13]): inactive; IC50 [14]: > 10 µM; inhibition (Mus musculus [11]): inactive; Activity (Mus musculus [15]): 5.5%; Activity (Mus musculus [16]): 2.9%
C[C@H](CCCC(C)(C)O)[C@H]1CC[C@H]2[C@H](CNc3cccc(O)c3)CCC[C@]12C				1.6 µM		4.1%	8.4%	> 10 µM	1.3 µM	1.7 µM	34%	
CC(C)CCC[C@@H](C)[C@H]1CC[C@H]2[C@H](CNc3cccc(O)c3)CCC[C@]12C						13%			1.2 µM	3.8 µM	13%	Activity [17]: 7.8%
CCC(CC)(c1ccc(OCC(O)CO)c(C)c1)c1ccc(OCC(O)C(C)(C)C)c(C)c1 (centres undefined) [LG-190178]								0.0077 µM	0.00023 µM	0.00025 µM		IC50 [12]: 1.9 µM; Activity (Mus musculus [18]): 250%; Activity [19]: 13000%
C[C@H](CCCC(C)(C)O)[C@H]1CC[C@H]2[C@@H](Nc3cccc(O)c3)CCC[C@]12C				5.3 µM		5.9%	> 30000%	0.1 µM	0.1 µM	1.3 µM	> 30000%	
COc1cccc(N[C@H]2CCC[C@]3(C)[C@@H]([C@H](C)CCCC(C)C)CC[C@@H]23)c1						110%					1.9%	
CC(C)CCC[C@@H](C)[C@H]1CC[C@H]2[C@H](CNc3ccc(O)cc3)CCC[C@]12C		0.00013 µg/mL (≈ 0.00035 µM)	0.0027 µg/mL (≈ 0.00727 µM)	2.1 µM	< 3	1.9%			0.6 µM	0.6 µM	8.9%	half-life at 1 µM ([1]; microsomes): > 231 min; Activity [17]: 5.8%
CC(C)CCC[C@@H](C)[C@H]1CC[C@H]2[C@@H](NC(=O)c3cccc(O)c3)CCC[C@]12C	> 231 min	0.27 µg/mL (≈ 0.7 µM)	0.68 µg/mL (≈ 1.76 µM)		< 3							
COc1ccc(N[C@H]2CCC[C@]3(C)[C@@H]([C@H](C)CCCC(C)C)CC[C@@H]23)cc1						73%					2.4%	
C[C@H](CCCC(C)(C)O)[C@H]1CC[C@H]2[C@H](CNc3ccc(O)cc3)CCC[C@]12C						5.6%	140%	1.3 µM	0.5 µM	0.4 µM	6.1%	
CC(C)CCC[C@@H](C)[C@H]1CC[C@H]2[C@@H](Nc3ccccc3)CCC[C@]12C						98%					1.2%	
CC(C)CCC[C@@H](C)[C@H]1CC[C@H]2[C@@H](NCc3ccc(O)cc3)CCC[C@]12C						4.6%	1.1%		0.3 µM	3.1 µM	24%	
C[C@H](CCCC(C)(C)O)[C@H]1CC[C@H]2[C@@H](OC(=O)c3cccc(O)c3)CCC[C@]12C	47 min	0.048 µg/mL (≈ 0.119 µM)	0.031 µg/mL (≈ 0.077 µM)	> 10 µM	15	2.9%	> 30000%	0.4 µM	0.4 µM	1.6 µM	27000%	
CC(C)CCC[C@@H](C)[C@H]1CC[C@H]2[C@@H](OC(=O)c3cccc(O)c3)CCC[C@]12C	> 231 min	0.16 µg/mL (≈ 0.414 µM)	0.67 µg/mL (≈ 1.73 µM)	> 10 µM	< 3							
